Data reported in ChEMBL document CHEMBL1154438, “Synthesis, spectral studies and antiamoebic activity of new 1-N-substituted thiocarbamoyl-3-phenyl-2-pyrazolines” (Eur J Med Chem, 2009).

Test system: Entamoeba histolytica
Assay: Antiamoebic activity against Entamoeba histolytica HM-1:IMSS after 72 hrs by microdilution assay
Type: functional, organism-based
Method in brief: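 E. histolytica trophozoites grown in TYIS-33 medium; compounds dissolved in DMSO and diluted in medium to a 1 mg/mL stock, then two-fold serial dilutions in wells. Inoculum 1.7 × 10⁴ organisms/well, gassed with nitrogen, 37 °C for 72 h. Cells methanol-fixed and eosin-stained, dye released with 0.1 N NaOH, OD 490 nm read. Percent inhibition versus log dose, IC50 from linear regression.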

Compound	IC50 [nM]
S=C(N1CCCC1)N1CCC(c2cccc(Cl)c2)=N1	2310
CN(Cc1ccccc1)C(=S)N1CCC(c2cccc(Br)c2)=N1	4440
S=C(N1CCCCCC1)N1CCC(c2ccccc2)=N1	4390
S=C(N1CCCCCC1)N1CCC(c2cccc(Br)c2)=N1	1090
S=C(N1CCCCCC1)N1CCC(c2cccc(Cl)c2)=N1	890
CN(C(=S)N1CCC(c2cccc(Br)c2)=N1)C1CCCCC1	5250
CN(C(=S)N1CCC(c2cccc(Cl)c2)=N1)C1CCCCC1	3710
S=C(N1CCC(c2ccccc2)=N1)N1CCCc2ccccc21	6190
S=C(N1CCC(c2cccc(Cl)c2)=N1)N1CCCc2ccccc21	1770
Cc1ccccc1NC(=S)N1CCC(c2ccccc2)=N1	4780
S=C(N1CCCC1)N1CCC(c2ccccc2)=N1	3730
Fc1ccc(NC(=S)N2CCC(c3ccccc3)=N2)c(F)c1	1760
S=C(NC1C2CC3CC(C2)CC1C3)N1CCC(c2ccccc2)=N1 (stereo not given)	1790
S=C(NC1C2CC3CC(C2)CC1C3)N1CCC(c2cccc(Br)c2)=N1 (stereo not given)	580
CN(C(=S)N1CCC(c2ccccc2)=N1)C1CCCCC1	5940
CN(Cc1ccccc1)C(=S)N1CCC(c2ccccc2)=N1	7310
S=C(N1CCCC1)N1CCC(c2cccc(Br)c2)=N1	2820
S=C(NC1C2CC3CC(C2)CC1C3)N1CCC(c2cccc(Cl)c2)=N1 (stereo not given)	470
S=C(N1CCC(c2cccc(Br)c2)=N1)N1CCCc2ccccc21	2780
Fc1ccc(NC(=S)N2CCC(c3cccc(Br)c3)=N2)c(F)c1	670

Next, values leading:

IC50 [nM]	Compound
2910	CN(Cc1ccccc1)C(=S)N1CCC(c2cccc(Cl)c2)=N1
3820	Cc1ccccc1NC(=S)N1CCC(c2cccc(Br)c2)=N1
1680	Cc1ccccc1NC(=S)N1CCC(c2cccc(Cl)c2)=N1
5010	Cc1cccc(NC(=S)N2CCC(c3ccccc3)=N2)c1
3350	Cc1cccc(NC(=S)N2CCC(c3cccc(Br)c3)=N2)c1
2810	Cc1cccc(NC(=S)N2CCC(c3cccc(Cl)c3)=N2)c1
5330	Cc1ccc(NC(=S)N2CCC(c3cccc(Br)c3)=N2)cc1
2400	Cc1ccc(NC(=S)N2CCC(c3cccc(Cl)c3)=N2)cc1
510	Fc1ccc(NC(=S)N2CCC(c3cccc(Cl)c3)=N2)c(F)c1
9560	Cc1ccc(NC(=S)N2CCC(c3ccccc3)=N2)cc1
